Experimental data: ChEMBL document CHEMBL4406830, “Galloyl esters of trans-stilbenes are inhibitors of FASN with anticancer activity on non-small cell lung cancer cells” (Eur J Med Chem, 2019)
pIC50: −log10 of the molar value. ≈ marks a conversion by molar mass, not a printed value.

What was measured:
[1] = tested on: NCI-H1703; test: Antiproliferative activity against human NCI-H1703 cells expressing FASN assessed as growth inhibition at 25 uM after 72 hrs by MTS assay relative to control; assay type: functional; details: NCI-H1703, 72 h
Outline: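 H1703 cells were treated with a single 25 µM concentration for 72 h. Viability was measured by MTS at 490 nm, with 0.1% DMSO and media-only correction, relative to untreated control. Mean ± SD of n = 3 independent determinations, unpaired t test against control.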

[2] = tested on: NCI-H1703; test: Antiproliferative activity against human NCI-H1703 cells expressing FASN assessed as reduction in cell viability after 72 hrs by MTS assay; assay type: functional, cell-based; details: NCI-H1703, 72 h
Outline: (§1)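 ATCC-sourced cells. H1299, H1650, H1703 and PC-9 were grown in RPMI 1640 with 10% FBS. A549 was grown in high-glucose DMEM with 10% FBS and 1 mM pyruvate. SAEC was grown in BEGM. Cells were seeded at 3 × 10^3 per well (H1650 3.5 × 10^3) and left to attach overnight. Serial dilutions from DMSO stocks were added, 0.1% DMSO final, for 72 h at 37 °C, 5% CO2. Medium was replaced, MTS added, and A490 read after 2 h. IC50 was taken from % viability versus log concentration, 3 experiments.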

[3] = tested on: NCI-H1650; test: Antiproliferative activity against human NCI-H1650 cells expressing FASN assessed as reduction in cell viability after 72 hrs by MTS assay; assay type: functional, cell-based; details: NCI-H1650, 72 h; outline: as §1
[4] = tested on: NCI-H1299; test: Antiproliferative activity against human NCI-H1299 cells expressing FASN assessed as reduction in cell viability after 72 hrs by MTS assay; assay type: functional, cell-based; details: NCI-H1299, 72 h; outline: as §1
[5] = Kinetic solubility of the compound in universal buffer at pH 7.4 measured at 25 degC after 24 hrs by UV/Visible spectroscopic analysis; assay type: physicochemical; details: read-out: Kinetic_solubility

| SMILES | pIC50 [2] | pIC50 [3] | pIC50 [4] | solubility kinetic at 24 h [5] [µM] | inhibition at 25 µM [1] [%] |
| --- | --- | --- | --- | --- | --- |
| COc1cc(C(=O)Oc2ccc(/C=C/c3ccccc3)cc2)cc(OC)c1OC |  |  |  |  | < 50 |
| O=C(Oc1cccc2c1CCCC2OC(=O)c1cc(O)c(O)c(O)c1)c1cc(O)c(O)c(O)c1 (stereo not drawn) | 5.19 | 4.44 | 4.99 |  | > 50 |
| O=C(Oc1cccc(/C=C/c2ccccc2)c1)c1cc(O)c(O)c(O)c1 |  |  |  |  | < 50 |

More lines, main results first:

| pIC50 [2] | pIC50 [3] | pIC50 [4] | solubility kinetic at 24 h [5] [µM] | SMILES | inhibition at 25 µM [1] [%] |
| --- | --- | --- | --- | --- | --- |
| 4.76 | 4.40 | 4.43 |  | O=C(Oc1ccc(/C=C/c2cccc(OC(=O)c3ccc(O)cc3)c2)cc1)c1ccc(O)cc1 | > 50 |
| 4.95 | 4.80 | 5.07 |  | O=C(Oc1ccc(/C=C/c2ccccc2)cc1)c1cc(O)c(O)c(O)c1 | > 50 |
| 5.24 | 5.13 | 5.38 | 0.4 (≈ 0.196 µg/mL) | O=C(Oc1ccc(-c2ccc(OC(=O)c3cc(O)c(O)c(O)c3)cc2)cc1)c1cc(O)c(O)c(O)c1 |  |
